In publication PMC12584159 (Clinical and Translational Science, 2025):
Read-outs that look alike come from different tables or passages of the source. Each block holds one compound with its values, some of them ahead of it.

Tests used:
CYP3A4, CYP2D6 = conditions: human liver microsomes; cited from earlier work
[1] = Mass balance: total radioactivity recovered in urine and feces; format: in vivo, human; conditions: N = 6, mean ± SD; for Proportion of radioactive dose excreted in urine (total radioactivity): through last specimen collection
Outline: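 Healthy men received a single oral 50 mg (~200 μCi) ¹⁴C dose in PEG400/Ora-Sweet solution after a ≥10-h fast. Urine was collected in intervals and all feces during confinement; feces were weighed and homogenized. Pre-dose feces set background. Total radioactivity was measured by combustion/LSC, with BLQ (urine <89 dpm/mL, feces <81 dpm/g) set to zero. Collection continued until discharge criteria or Day 29.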

[2] = cited from earlier work
[3] = Phase 3, placebo 1.8%, cited from earlier work
[4] = Urinary excretion of atogepant and renal clearance; format: in vivo, human; conditions: mean ± SD; for Proportion of administered dose excreted in urine as atogepant (parent drug): LC–MS/MS, urine up to 360 h post‐dose
Outline: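 Urine was collected pre-dose and over 0–4, 4–8, 8–12, 12–24 h, then 24-h intervals until discharge criteria or study end, and stored at −20°C. Atogepant was measured by validated LC–MS/MS (1–1000 ng/mL), with BLQ set to zero. Radioactivity was measured by combustion/LSC. Ae0–t, CLR and fraction of dose excreted were computed.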

[5] = cited from earlier work; remark: listed apart in the source
P‐glycoprotein (P‐gp) = conditions: cited from earlier work
[6] = simian chronic toxicology studies; ref internal data; cited from earlier work
[7] = test system: organic anion transporting polypeptide (OATP); conditions: cited from earlier work
[8] = Metabolite profiling in plasma, urine and feces; format: in vivo, human; conditions: for Feces %DE (dose excreted): feces 0–312 h [n = 1], 0–120 h [n = 3], 0–96 h [n = 2]; for Urine %DE (dose excreted): urine 0–24 h
Outline: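 After a single oral 50 mg ¹⁴C dose, plasma was pooled by Hamilton AUC scheme and extracted with acetonitrile. Urine (0–24 h) was pooled by sample weight, and fecal homogenates with ≥2% dose were acetonitrile-extracted. Profiling used HPLC with radiometric detection and high-resolution MS. Metabolite % was taken from radiochromatogram peak areas. Individual plasma through 312 h was also assayed for M23 by LC–MS/MS.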

[9] = test system: breast cancer resistance protein (BCRP); conditions: cited from earlier work
[10] = Plasma pharmacokinetics of atogepant; format: in vivo, human
Outline: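 Fasted healthy men received a single oral 50 mg ¹⁴C dose. Blood was sampled pre-dose to 168 h, then every 72 h until discharge criteria or Day 29. Samples were centrifuged at ≥2500 g for 10 min at ~4°C, and plasma was stored at −70°C. K₂EDTA plasma was assayed by validated LC–MS/MS (1–1000 ng/mL), with BLQ set to zero. Noncompartmental analysis used actual times; ratios were taken to plasma total radioactivity.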

human CGRP receptor = conditions: preclinical studies; cited from earlier work
Safety/tolerability = format: in vivo, human; conditions: single 50 mg dose
Outline: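 Safety was monitored in all dosed participants after a single 50 mg oral dose, covering AEs (MedDRA 20.1 or newer), physical exam, 12-lead ECG, vital signs, hematology, coagulation, chemistry and urinalysis. ECG and vitals were taken on Day 1; labs and vitals on Day 2. TEAEs were new or worsening AEs within 30 days of dosing.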

[11] = single 10–60 mg dose; healthy Japanese and White adults; cited from earlier work
[12] = first‐generation gepants; cited from earlier work
[13] = plasma, single oral 50 mg, N = 6, mean ± SD

Proportion of radioactive dose excreted in feces (total radioactivity) ([1]; through last specimen collection (336 h, 14 days)): 81%
Proportion of radioactive dose excreted in urine (total radioactivity) [1]: 8%
Proportion of radioactive dose excreted in urine (total radioactivity) ([1]; listed as atogepant): ~ 8%
Proportion of administered dose excreted in urine as atogepant (parent drug) ([4]; N = 6): 4.84% ± 1.63%
Proportion of administered dose excreted in urine as atogepant (parent drug) ([4]; N = 6, listed as atogepant): Approximately 5%
Urine excretion, atogepant/total radioactivity ratio ([4]; N = 6): 0.605 ± 0.109
CLR (renal clearance), atogepant ([4]; single oral 50 mg, N = 6): 1.18 ± 0.33 L/h
Urine Ae0–t (total urine atogepant excretion) ([4]; up to 360 h post‐dose): 2.42 ± 0.82 mg
Disproportionate human metabolites ([8]; comparison of this study to in vivo rat and monkey studies): no disproportionate human metabolites
Feces %DE (dose excreted) ([8]; mean ± SD, ND = not detected or < 1% of dose or AUC0–t, listed as Parent): 42.2 ± 4.2%
Feces %DE (dose excreted) ([8]; mean ± SD, ND = not detected or < 1% of dose or AUC0–t, listed as parent drug): 42%
dose excreted ([8]; human, feces, oral, 50 mg, Share of fecal radioactivity recovery, unabsorbed drug, biliary excretion, and/or intestinal secretion): ~52%
Plasma %AUC0–t (percent of radioactive exposure) ([8]; pooled plasma 0–36 h (0–24 h for one participant), HPLC‐RAD, N = 6, mean ± SD, ND = not detected or < 1% of dose or AUC0–t): 84.7 ± 9.2%
Urine %DE (dose excreted) ([8]; N = 6, mean ± SD, ND = not detected or < 1% of dose or AUC0–t): 5%
Urine %DE (dose excreted) ([8]; N = 6, mean ± SD, ND = not detected or < 1% of dose or AUC0–t, listed as Parent): 5.21 ± 1.69%
Time after dosing up to which atogepant plasma concentrations were measurable ([10]; LOQ 1 ng/mL): up to 120 h
AUC(0-inf) ([10]; male, human, plasma, po, 50 mg): 2220 ± 966 ng·h/mL
AUC(0-t) ([10]; male, human, plasma, po, 50 mg): 2180 ± 960 ng·h/mL
Cmax ([10]; male, human, plasma, po, 50 mg): 367 ± 189 ng/mL
half-life ([10]; male, human, plasma, po, 50 mg): 18.5 ± 11.9 h
AUC0–t, atogepant/total radioactivity ratio [10, 13]: 0.776 ± 0.167
AUC0–∞, atogepant/total radioactivity ratio [10, 13]: 0.728 ± 0.172
C max, atogepant/total radioactivity ratio [10, 13]: 0.997 ± 0.286
AUC0–∞, atogepant/total radioactivity ratio ([10]; plasma, single oral 50 mg, N = 6, mean ± SD, listed as atogepant): ~ 0.75
T max, atogepant ([10]; plasma, single oral 50 mg, N = 6, median (range)): 1 (0.98–2.98) hours
Compound: C[C@@H]1[C@H](c2c(F)ccc(F)c2F)C[C@H](NC(=O)c2cnc3c(c2)C[C@@]2(C3)C(=O)Nc3ncccc32)C(=O)N1CC(F)(F)F [Atogepant]
Enzymes metabolizing atogepant (CYP3A4, CYP2D6): predominantly metabolized via CYP3A4 with minor involvement of CYP2D6
Effect of quinidine (strong P‐gp inhibitor) on atogepant exposure ([2]; clinical DDI study): no clinically relevant increase in atogepant exposure
Effect of co‐administration on atogepant exposure ([2]; multiple‐dose rifampin (strong CYP3A4 and P‐gp inducer)): significantly decreased atogepant exposure
Effect of co‐administration on atogepant exposure ([2]; single‐dose rifampin (OATP inhibitor), healthy participants): significantly increased atogepant exposure
Proportion of patients with ALT and AST elevations ≥ 3× upper limit of normal ([3]; atogepant 10 mg/day): 0.9%
Proportion of patients with ALT and AST elevations ≥ 3× upper limit of normal ([3]; atogepant 30 mg/day): 0.9%
Proportion of patients with ALT and AST elevations ≥ 3× upper limit of normal ([3]; atogepant 60 mg/day): 0.4%
Accumulation with daily dosing [5]: does not accumulate with daily dosing
Bioavailability, tablet vs. PEG solution dosing [5]: higher with tablet vs. PEG solution dosing
Substrate of P‐gp (P‐glycoprotein (P‐gp)): substrate
No‐observed‐adverse‐effect level [6]: 300 mg/kg
Substrate of OATP [7]: substrate
Substrate of BCRP [9]: substrate
Affinity, potency and selectivity for the receptor (human CGRP receptor): high affinity, potency, and selectivity
Tolerability (Safety/tolerability; healthy males N = 6): well‐tolerated
ALT or AST elevations (Safety/tolerability; healthy participants N = 6): no ALT or AST elevations observed
CLR (renal clearance) [11]: 0.9 to 1.5 L/h

Compound: O=C(CN1C(=O)C2(CCCC2)NC[C@H]1c1cc(F)cc(F)c1)Nc1ccc2c(c1)C[C@@]1(C2)C(=O)Nc2ncccc21 [MK‐3207]
Liver toxicity in clinical trials [12]: liver toxicity concerns

Compound: O=C(N[C@@H]1CC[C@@H](c2cccc(F)c2F)CN(CC(F)(F)F)C1=O)N1CCC(n2c(=O)[nH]c3ncccc32)CC1 [telcagepant]
Liver toxicity in clinical trials [12]: liver toxicity concerns
